High-throughput results from PubChem.
Shown are actives, neighbours in structure and some others; about 3% of the full set was active somewhere.
CaV13 ICDI inh: Disruptors of the CACNA1D IQ motif to Ca2+-dependent inactivation inhibitor domain association, primary screening, Förster resonance energy transfer in intact living …. HEK cells, CFP/YFP FRET ICDI-IQ, plate reader, 10 min; percent FRET-ratio fall versus neutral wells. inhibition, % at 12.3 µM. 0.098% of 340,000 active. AID 743397;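 active means mean replicate inhibition of at least 30% and at least 1% of replicates passing that level; inconclusive means only one of the two criteria is met; inactive means neither criterion is met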;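 further: 0% = median of the neutral control wells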
PvdQ acylase: P. aeruginosa PvdQ acylase inhibition; purified PvdQ acylase, fluorescence plate reader; inhibition, % at 10 µM; 0.063% of 340,000 active; AID 488965; in the data active means inhibition above about 30%, passing the limit was not always enough; inconclusive means no clear call, values can overlap the other calls;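 further: 0% = vehicle neutral wells and 100% = reference inhibitor wells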
T cruzi inh: T. cruzi replication inhibition; T. cruzi beta-gal in NIH3T3, luminescence, 90 h; inhibition, % (concentration not given with the values); 1.4% of 300,000 active;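 active means mean inhibition across valid replicates above about 55%, limit read from the data; inconclusive means mean below that limit but half or more replicates reach it; inactive means mean below it, under half of replicates reach it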;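 further: signal also drops with host cell toxicity which is not excluded here; 0% = plate median of DMSO wells and 100% = zero luminescence signal; higher percent means less beta-gal luminescence so fewer parasites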
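System: Mouse NIH/3T3 fibroblasts infected with β-gal-expressing T. cruzi Tulahuen C4 | Quantity: NIH/3T3 cells, 5,000 per well | Reagent: 5000 reporter trypomastigotes per well | Dosing: Compound pinned at 50 nL/well, DMSO | Schedule: 3 h host attachment, then at least 90 h co-culture | Detection: GalScreen luminescence, 60 min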
N-glyco inh: blocks N-linked glycosylation in D54 reporter cells | D54 ERlucT glycosylation luciferase reporter, 24 h; percent of 100 nM tunicamycin response | reporter increase, % at 12.5 µM | 0.23% of 360,000 active | AID 588692;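 active means mean luciferase reporter signal, scaled so untreated is 0 and the glycosylation-blocking control 100, at or above a set limit in every replicate; inconclusive means mean reaches the limit but not every replicate does; inactive means mean below the limit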;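 further: luciferase carries N-glycosylation sites so blocking glycosylation raises the light; 0% = median of neutral control wells and 100% = median of 100 nM tunicamycin wells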
HSF-1 act: increases HSF-1 driven luciferase reporter signal | AID 504408 | 1.7% of 300,000 active | activation, % at 9 µM | NIH3T3-HGL HSF-1 luciferase reporter, MG132, 8 h; 100% = twice DMSO control signal;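 active means mean replicate activation of at least 50% with a set share of replicates each reaching 50%; inconclusive means only one of those two conditions met; inactive means mean below 50% and too few replicates reaching it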;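 further: 0% = median of the neutral control wells and 100% = twice that signal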
PfHsp90 yeast 2: reduces growth (ATP signal) of yeast expressing P. falciparum Hsp90; 0.32% of 310,000 active; inhibition, % at 9.4 µM; S. cerevisiae expressing PfHsp90, BacTiter-Glo ATP, 48 h; yeast lacking PDR1 and PDR3 efflux regulators;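 active means every replicate shows inhibition above about 80%, whatever the replicate mean, limit read from the data; inconclusive means mean inhibition reaches the set limit but some replicate falls short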;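 further: 0% = DMSO neutral controls and 100% = 20 µM radicicol positive controls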
Starred values were filed as active, the others as inactive.

`CCC(C)(C)n1nnnc1C(c1ccncc1)N1CCN(c2cccc(OC)c2)CC1` (centres undefined) gave CaV13 ICDI inh -7.3, PvdQ acylase -12.9, T cruzi inh 28.2, N-glyco inh -0.5, HSF-1 act 11.6 and PfHsp90 yeast 2 -17.8.
For COc1ccc(C/C(=N\O)c2ccc(OC)cc2)cc1 the results were CaV13 ICDI inh -5.3, PvdQ acylase -12.0, T cruzi inh 11.5, N-glyco inh -2.2, HSF-1 act 52.9* and PfHsp90 yeast 2 -13.1.
`COC(=O)C1C(=O)c2c([nH]c(C(=O)OC3CCCCC3)c2C)CC1C` (centres undefined) gave CaV13 ICDI inh -1.9, PvdQ acylase -7.7, T cruzi inh -8.3, N-glyco inh -0.8, HSF-1 act 68.3* and PfHsp90 yeast 2 -30.2.
Screening O=C(c1ccccc1)c1ccc(OCCCCN2CCCCC2)cc1 returned PvdQ acylase -8.3, T cruzi inh 20.2, N-glyco inh -0.8, HSF-1 act 3.7 and PfHsp90 yeast 2 9.3.
`O=C(NC1CCN(Cc2ccccc2)CC1)C1CCN(S(=O)(=O)c2ccccc2)CC1` gave CaV13 ICDI inh -6.2, PvdQ acylase -5.5, T cruzi inh 56.6*, N-glyco inh -1.1, HSF-1 act -10.5 and PfHsp90 yeast 2 27.2.
O=C1CC(c2ccco2)CC(O)=C1C=Nc1cc(Cl)ccc1O (centres undefined) was read as CaV13 ICDI inh -6.0, PvdQ acylase -20.8, T cruzi inh -2.9, N-glyco inh -4.0, HSF-1 act 69.4* and PfHsp90 yeast 2 10.1.
CCCC(=O)Nc1ccc(C(=O)N/N=C/c2ccc([N+](=O)[O-])o2)cc1 was read as CaV13 ICDI inh -5.8, PvdQ acylase -11.2, T cruzi inh 49.0, N-glyco inh 24.1, HSF-1 act 35.7 and PfHsp90 yeast 2 5.3.
For CC(/C=N/NC(=O)Cc1cccs1)=C\c1ccccc1 the results were CaV13 ICDI inh -13.5, PvdQ acylase -6.5, T cruzi inh -6.1, N-glyco inh -0.7, HSF-1 act 122.3* and PfHsp90 yeast 2 15.1.
For COc1cc(/C=N\Nc2nncn2N)ccc1OC(C)=O the results were CaV13 ICDI inh -5.2, PvdQ acylase 11.7, T cruzi inh -16.5, N-glyco inh 3.6, HSF-1 act 55.8* and PfHsp90 yeast 2 3.5.
CCN1CCN(Cc2cccc(Oc3ccccc3)c2)CC1 was read as CaV13 ICDI inh -9.8, PvdQ acylase -2.9, T cruzi inh 59.4*, N-glyco inh -1.9, HSF-1 act -4.9 and PfHsp90 yeast 2 -16.2.
Screening CC(=O)Nc1ccccc1C returned PvdQ acylase -9.6, N-glyco inh 1.2 and PfHsp90 yeast 2 -26.8.
Screening COc1ccc(-c2cc(C(=O)Nc3cccc(Cl)c3)no2)cc1 returned CaV13 ICDI inh -4.0, PvdQ acylase 1.9, T cruzi inh 0.9, N-glyco inh -3.2, HSF-1 act 28.1 and PfHsp90 yeast 2 -2.0.
Screening CC(CCC(=O)NN)C1CCC2C3CCC4CC(O)CCC4(C)C3CCC12C (centres undefined) returned CaV13 ICDI inh -7.4, PvdQ acylase -10.1, N-glyco inh -1.8 and PfHsp90 yeast 2 4.7.
Nc1cc(=O)n(Cc2ccccc2)c(N)c1C(=O)NCc1ccccc1 was read as CaV13 ICDI inh -1.5.
For COc1cccc(N2CCN(C(=S)NCc3ccco3)CC2)c1 the results were CaV13 ICDI inh -5.4, PvdQ acylase 10.5, T cruzi inh 5.3, N-glyco inh -0.5, HSF-1 act 54.6* and PfHsp90 yeast 2 -14.4.
`Cc1cccn2c(=O)c3cc(C(=O)NCCN4CCOCC4)c(=N)n(CCN4CCOCC4)c3nc12` gave CaV13 ICDI inh 13.5, PvdQ acylase -1.6, T cruzi inh -14.6, N-glyco inh 5.3, HSF-1 act 23.4 and PfHsp90 yeast 2 8.6.
Screening COCc1cc(=O)[nH]c(SCCS(=O)(=O)c2ccc(Cl)cc2Cl)n1 returned CaV13 ICDI inh -4.3, PvdQ acylase -3.3, T cruzi inh -4.6, N-glyco inh 7.6, HSF-1 act 78.4* and PfHsp90 yeast 2 -17.0.
For O=C(/C=C/c1ccccc1Cl)c1ccc(O)cc1 the results were CaV13 ICDI inh -3.8, PvdQ acylase -10.4, T cruzi inh -10.2, N-glyco inh 30.4*, HSF-1 act 32.4 and PfHsp90 yeast 2 110.3*.
Screening COc1cccc(NC(=S)/C(=C(\[O-])c2cc(C)n(-c3ccccc3F)c2C)[n+]2ccc(N(C)C)cc2)c1 returned CaV13 ICDI inh -0.8, PvdQ acylase -3.2, T cruzi inh 75.3*, N-glyco inh -5.9, HSF-1 act -38.6 and PfHsp90 yeast 2 4.1.
Screening CC1CCCCC1NC(=O)CSc1nnc(-c2ccco2)n1N (centres undefined) returned CaV13 ICDI inh -5.4 and N-glyco inh 0.6.
`O=C(Nc1ncc(Cc2ccc(SC(F)F)cc2)s1)c1ccccc1` gave CaV13 ICDI inh -5.6, PvdQ acylase -1.6, T cruzi inh -30.7, N-glyco inh 9.0, HSF-1 act 21.2 and PfHsp90 yeast 2 0.4.
For Cc1nn(C)cc1C(=O)/C=C/c1ccc([N+](=O)[O-])cc1 the results were CaV13 ICDI inh -4.5, PvdQ acylase 11.0, T cruzi inh -10.2, N-glyco inh 5.7, HSF-1 act 61.4* and PfHsp90 yeast 2 -16.4.
`COC(=O)c1ccc(C(C(=O)NC2CCCCC2)N(Cc2ccc(F)cc2)C(=O)Cc2cccs2)cc1` (centres undefined) gave CaV13 ICDI inh -14.6, PvdQ acylase 0.8, T cruzi inh 13.0, N-glyco inh -10.2, HSF-1 act 5.8 and PfHsp90 yeast 2 -0.9.
Screening Cc1cc(N=O)no1 returned CaV13 ICDI inh -8.7.
For COCC1CCCCN1Cc1cn[nH]c1-c1ccc2cc(OC)ccc2c1 (centres undefined) the results were CaV13 ICDI inh -4.7, PvdQ acylase -16.0, T cruzi inh 70.5*, N-glyco inh 0.3, HSF-1 act 15.2 and PfHsp90 yeast 2 -13.9.
For Cc1ccc(N2CCC3CC2c2cc(-c4ccc(C(F)(F)F)cc4)ccc23)cc1 (centres undefined) the results were CaV13 ICDI inh -2.7 and N-glyco inh -2.4.
For Cc1cc2c3c(c1)C1(C(=O)N3C(C)(C)CC2C)C(C#N)=C(N)Oc2cc(O)ccc21 (centres undefined) the results were CaV13 ICDI inh -9.4, PvdQ acylase 3.5, T cruzi inh 66.2*, N-glyco inh -2.8, HSF-1 act 67.1* and PfHsp90 yeast 2 -17.7.
`O=C(Nc1ccc(-c2nc3ccccc3o2)cc1)c1cccnc1` gave CaV13 ICDI inh -3.9, PvdQ acylase -9.9, T cruzi inh -1.5, N-glyco inh -3.0, HSF-1 act 55.0* and PfHsp90 yeast 2 -17.0.
